Assay results pooled from the literature.
Lines come from different studies, so protocols differ.
Target: Serine/threonine-protein kinase STK11 (STK11, Homo sapiens, UniProt Q15831)
One construct used (Q15831 1-433): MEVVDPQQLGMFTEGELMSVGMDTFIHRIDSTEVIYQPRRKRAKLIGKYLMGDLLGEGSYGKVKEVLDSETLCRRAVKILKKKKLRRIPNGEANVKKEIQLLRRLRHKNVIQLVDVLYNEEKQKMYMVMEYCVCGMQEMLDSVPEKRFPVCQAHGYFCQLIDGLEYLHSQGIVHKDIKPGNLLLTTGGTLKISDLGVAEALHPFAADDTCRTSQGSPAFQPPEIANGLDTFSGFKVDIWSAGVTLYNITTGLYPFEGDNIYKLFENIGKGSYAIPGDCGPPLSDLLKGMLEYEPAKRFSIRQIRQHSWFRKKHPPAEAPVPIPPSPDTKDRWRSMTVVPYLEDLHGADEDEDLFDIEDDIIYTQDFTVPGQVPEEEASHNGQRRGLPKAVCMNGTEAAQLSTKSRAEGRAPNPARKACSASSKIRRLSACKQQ

| SMILES | read-out | mode | method | tested at | endpoint | value |
| --- | --- | --- | --- | --- | --- | --- |
| FC(F)c1nc2ccccc2n1-c1nc(N2CCOCC2)nc(N2CCOCC2)n1 | enzyme activity | inhibitor |  | 10 µM | remaining activity | 103% |
| Cc1cnc(NC2CCOCC2)nc1-n1cnc(C(=O)NC(CN)c2cc(F)cc(Cl)c2)c1 (stereo not shown) | enzyme activity | inhibitor | radiometric | 1 µM | remaining activity | 104% |
| Cc1ccc(-n2nc(C(C)(C)C)cc2NC(=O)Nc2ccc(OCCN3CCOCC3)c3ccccc23)cc1 | enzyme activity | inhibitor |  | 10 µM | inhibition | 10% |
| Cn1c(=O)n(-c2ccc(C(C)(C)C#N)cc2)c2c3cc(-c4cnc5ccccc5c4)ccc3ncc21 | enzyme activity | inhibitor |  | 10 µM | remaining activity | 105% |
| O=C1Nc2ccc(Cl)cc2C1=Cc1cc(Cl)c(O)c(Cl)c1 | cell-free assay |  |  | 0.5 µM | remaining signal | 93.1% |
| COc1cc(Nc2cnc(C#N)c(O[C@H](C)CN(C)C)n2)ncc1-c1cnn(C)c1 | enzyme activity | inhibitor | radiometric | 10 µM | remaining activity | 64% |
| Cc1c[nH]c2nccc(Oc3c(F)cc(Nc4cc(Cl)nc(N)n4)cc3F)c12 | cell-free assay |  | competition with immobilised ligand | 0.1 µM | remaining binding | 100% |
| CCN(CC)CCNC(=O)c1c(C)[nH]c(/C=C2\C(=O)Nc3ccc(F)cc32)c1C | enzyme activity | inhibitor |  | 10 µM | inhibition | 3% |
| O=c1nc(-c2ccccn2)sc2ccccc12 | binding |  | competition with immobilised ligand | 1 µM | remaining binding | 79% |
| FC(F)(F)Oc1cccc(-c2cnc3ccc(-c4ccncc4)nn23)c1 | enzyme activity | inhibitor | radiometric | 5 µM | activity vs control | 106% |
| Cc1ccc(C(=O)Nc2ccc(CN3CCN(C)CC3)c(C(F)(F)F)c2)cc1C#Cc1cnc2cccnn12 | enzyme activity | inhibitor |  | 23.5 nM | remaining activity | 96% |
| CCS(=O)(=O)c1cc2cc(C[C@](O)(CC(C)(C)c3ccc(F)cc3C(N)=O)C(F)(F)F)[nH]c2cn1 | cell-free assay |  | competition with immobilised ligand | 1 µM | remaining binding | 100% |
| Cc1ccc(Nc2nccc(N(C)c3ccc4c(C)n(C)nc4c3)n2)cc1S(N)(=O)=O | enzyme activity | inhibitor |  | 10 µM | inhibition | -2% |
| CNC(=O)c1ccc(Nc2ncc(C(F)(F)F)c(NCc3nccnc3N(C)S(C)(=O)=O)n2)cc1 | cell-free assay |  | competition with immobilised ligand | 0.1 µM | remaining binding | 100% |
| O=C(Nc1cnn(-c2csc(C(=O)NC3COC3)c2)c1)Nc1ccccc1Cl | enzyme activity | inhibitor |  | 5 µM | remaining activity | 118% |
| Cn1nc(C(F)(F)F)cc1-c1cnc(N2CCc3cc(S(=O)(=O)Nc4c(F)cc(Cl)cc4F)cc(N4CCCC4=O)c32)nc1 | cell-free assay |  | competition with immobilised ligand | 1 µM | remaining binding | 100% |
| COc1cc2ncnc(Nc3ccc(F)c(Cl)c3)c2cc1OCCCN1CCOCC1 | cell-free assay |  |  | 0.5 µM | remaining signal | 106% |
| CC(C)c1ccc(NC(=O)c2cccs2)c(-c2nc3ccccc3[nH]c2=O)c1 | enzyme activity | inhibitor |  | 1 µM | activity vs control | 76% |
| O=C1NC(=O)c2cc(Nc3ccc(F)cc3)c(Nc3ccc(F)cc3)cc21 | cell-free assay |  |  | 0.5 µM | remaining signal | 98.2% |
| CCCCN(CCCC)C(=O)CN1C[C@@H](c2cc(OC)c3c(c2)OCO3)[C@H](C(=O)O)[C@H]1CC(C)(C)CCC | cell-free assay |  | competition with immobilised ligand | 1 µM | remaining binding | 82.2% |
| CN1CC(Oc2cnc(C#N)cc2-c2ccn3nc(NC(=O)C4CC4)cc3c2)C1 | enzyme activity | inhibitor |  | 1 µM | inhibition | -2% |
| CNCc1ccccc1-c1csc([C@H](C)Nc2nc(C)nc3cc(OC)c(OC)cc23)c1 | cell-free assay |  | competition with immobilised ligand | 1 µM | remaining binding | 100% |
| CCCOc1ccc(OC)c(F)c1C(=O)c1ccc(C(=O)N[C@@H]2CNC[C@H]2NC(=O)c2ccc3[nH]ncc3c2)cc1 | enzyme activity | inhibitor |  | 10 µM | remaining activity | 92% |
| CC(=O)N1CCC(c2ccc(C(=O)NC3=NCCN3)cc2C(F)(F)F)CC1 | cell-free assay |  | competition with immobilised ligand | 1 µM | remaining binding | 71% |
| CN(c1nccc(-c2cnn3ncccc23)n1)C1CC1 | cell-free assay |  |  | 1 µM | remaining signal | 100% |
